These results are taken from ChEMBL document CHEMBL3393015, “Design, synthesis and evaluation of marinopyrrole derivatives as selective inhibitors of Mcl-1 binding to pro-apoptotic Bim and dual Mcl-1/Bcl-xL inhibitors” (Eur J Med Chem, 2015).

Each structure is given as a SMILES string. Calls of active or inactive are those of the source. No cut-off for these calls is given here. Where only a bound is given, the exact number is not on record here.

Assay [1] has as its target Induced myeloid leukemia cell differentiation protein Mcl-1/Bcl-2-like protein 11 (Homo sapiens, UniProt Q07820). The assay can be described thus: Inhibition of Mcl1/Bim (unknown origin) by ELISA. In kind it is protein assay.
In assay [2] the target is Bcl-xL/Bcl-2-like protein 11 (Homo sapiens, UniProt Q07817). The assay can be described thus: Inhibition of Bcl-xL/Bim (unknown origin) by ELISA. The class given is protein assay. (ELISA stands for enzyme-linked immunosorbent assay.)
Bcl-xL/Bcl-2-like protein 11, sequence (Q07817 whole entry): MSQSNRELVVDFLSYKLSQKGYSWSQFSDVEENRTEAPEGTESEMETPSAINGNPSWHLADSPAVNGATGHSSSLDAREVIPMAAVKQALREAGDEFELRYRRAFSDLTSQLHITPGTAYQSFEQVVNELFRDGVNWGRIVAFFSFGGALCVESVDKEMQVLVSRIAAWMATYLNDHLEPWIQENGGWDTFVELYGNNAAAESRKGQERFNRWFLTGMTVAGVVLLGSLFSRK
Bcl-xL/Bcl-2-like protein 11, sequence (O43521 whole entry, further chain): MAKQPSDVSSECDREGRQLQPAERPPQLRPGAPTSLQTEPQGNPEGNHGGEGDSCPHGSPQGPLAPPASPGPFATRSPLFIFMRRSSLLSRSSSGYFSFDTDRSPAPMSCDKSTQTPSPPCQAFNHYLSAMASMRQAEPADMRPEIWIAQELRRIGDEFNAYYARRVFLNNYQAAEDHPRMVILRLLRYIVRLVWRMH
The test system of assay [3] is MDA-MB-468. The assay can be described thus: Reduction in Mcl1 level in human MDA-MB-468 cells at 3 uM. The class given is functional, cell-based. In outline: (§1)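 Human MDA-MB-468 breast cancer cells were exposed to the derivatives at 3 μM, and some at up to 10 μM. Cells were then processed for western blotting. Read-outs were Mcl-1 protein level and caspase 3 cleavage, used as the apoptosis marker.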

Assay [4] has as its system MDA-MB-468. The assay can be described thus: Reduction in Mcl1 level in human MDA-MB-468 cells at 10 uM. In kind it is functional, cell-based. In short, it runs like this: as §1
The test system of assay [5] is MDA-MB-468. The assay can be described thus: Induction of apoptosis in human MDA-MB-468 cells assessed as caspase 3 activity at 10 uM for 16 hrs. In kind it is functional, cell-based. In outline:
as §1

In assay [6] the test system is MDA-MB-468. The assay can be described thus: Induction of apoptosis in human MDA-MB-468 cells assessed as caspase 3 activity at 3 uM for 16 hrs.

Induced myeloid leukemia cell differentiation protein Mcl-1/Bcl-2-like protein 11, sequence (Q07820 whole entry): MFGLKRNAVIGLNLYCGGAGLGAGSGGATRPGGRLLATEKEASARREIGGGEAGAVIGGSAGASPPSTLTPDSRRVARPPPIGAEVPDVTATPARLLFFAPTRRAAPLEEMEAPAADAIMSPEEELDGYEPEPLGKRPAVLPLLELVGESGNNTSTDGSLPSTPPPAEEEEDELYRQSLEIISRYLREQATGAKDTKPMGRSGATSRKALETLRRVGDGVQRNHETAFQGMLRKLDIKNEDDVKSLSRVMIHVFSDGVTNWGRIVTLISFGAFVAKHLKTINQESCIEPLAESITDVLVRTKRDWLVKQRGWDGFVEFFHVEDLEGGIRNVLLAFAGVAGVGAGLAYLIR
Induced myeloid leukemia cell differentiation protein Mcl-1/Bcl-2-like protein 11, sequence (O43521 whole entry, further chain): as the sequence (O43521 whole entry, further chain) above

As usually defined, the IC50 is the concentration that inhibits the measured activity by half. A low value points to greater potency. Regarding `O=C(c1ccc(-c2cn(-c3ccccc3)nn2)cc1O)c1[nH]c(Cl)c(Cl)c1-n1c(C(=O)c2ccc(-c3cn(-c4ccccc4)nn3)cc2O)cc(Cl)c1Cl`, the IC50 in assay [1] worked out at 1.5 µM; in assay [2] it was 0.8 µM.
For `CC(C)(C)OC(=O)Cn1cc(-c2cc(O)c(C(=O)c3[nH]c(Cl)c(Cl)c3-n3c(C(=O)c4cc(Cl)c(-c5cn(CC(=O)OC(C)(C)C)nn5)cc4O)cc(Cl)c3Cl)cc2Cl)nn1`, the IC50 came to 1.6 µM in assay [1] and 14 µM in assay [2].
In the case of `CCOC(=O)CSc1ccc(C(=O)c2[nH]c(Cl)c(Cl)c2-n2c(C(=O)c3ccc(SCC(=O)OCC)cc3O)cc(Cl)c2Cl)c(O)c1`, the result in assay [3] was inactive.
As to `CCOC(=O)Cn1cc(-c2cc(O)c(C(=O)c3[nH]c(Cl)c(Cl)c3-n3c(C(=O)c4cc(Cl)c(-c5cn(CC(=O)OCC)nn5)cc4O)cc(Cl)c3Cl)cc2Cl)nn1`, in assay [2], the IC50 is greater than 100 µM. Moreover, the outcome in assay [4] and in assay [5] was inactive.
In the case of `Cc1cc(O)c(C(=O)c2[nH]c(Cl)c(Cl)c2-n2c(C(=O)c3cc(Cl)c(C)cc3O)cc(Cl)c2Cl)cc1Cl`, the outcome in assay [4] and in assay [6] was Active.
Turning to `O=C(c1ccc(-c2cn(Cc3ccccc3)nn2)cc1O)c1[nH]c(Cl)c(Cl)c1-n1c(C(=O)c2ccc(-c3cn(Cc4ccccc4)nn3)cc2O)cc(Cl)c1Cl`, the IC50 in assay [1] worked out at 3.3 µM; in assay [2], 1.6 µM. In addition, the result in assay [4] and in assay [5] was inactive.
As to `O=C(c1ccccc1O)c1[nH]c(Cl)c(Cl)c1-n1c(C(=O)c2cc(Cl)ccc2O)cc(Cl)c1Cl`, the figures for the IC50 in assay [1] and in assay [2] were 3.9 µM and 18.3 µM, respectively. In addition, the result in assay [4] and in assay [6] was inactive.
Take `CC1(C)CCC(c2ccc(Cl)cc2)=C(CN2CCN(c3ccc(C(=O)NS(=O)(=O)c4ccc(N[C@H](CCN5CCOCC5)CSc5ccccc5)c(S(=O)(=O)C(F)(F)F)c4)cc3)CC2)C1`: the result in assay [3] was inactive.
As for `C#Cc1ccc(C(=O)c2[nH]c(Cl)c(Cl)c2-n2c(C(=O)c3ccc(C#C)cc3O)cc(Cl)c2Cl)c(O)c1`, the outcome in assay [4] and in assay [6] was Active.
As to `O=C(c1ccc(OS(=O)(=O)C(F)(F)F)cc1O)c1[nH]c(Cl)c(Cl)c1-n1c(C(=O)c2ccccc2O)cc(Cl)c1Cl`, the IC50 in assay [1] was found to be 1 µM; in assay [2], 2.1 µM. Besides, the outcome in assay [4] and in assay [6] was Active.
As to `O=C(c1ccc(O)cc1O)c1[nH]c(Cl)c(Cl)c1-n1c(C(=O)c2ccc(O)cc2O)cc(Cl)c1Cl`, the IC50 in assay [1] is 39.5 µM; in assay [2], greater than 50 µM. Further, the result in assay [4] and in assay [5] was inactive.
On to `CC(C)(C)OC(=O)Cn1cc(-c2ccc(C(=O)c3[nH]c(Cl)c(Cl)c3-n3c(C(=O)c4ccc(-c5cn(CC(=O)OC(C)(C)C)nn5)cc4O)cc(Cl)c3Cl)c(O)c2)nn1`, for which the IC50 in assay [1] stood at 5.1 µM; in assay [2] it was 8.1 µM. Besides, the result in assay [4] and in assay [5] was inactive.
As to `CCOC(=O)Cn1cc(-c2ccc(C(=O)c3[nH]c(Cl)c(Cl)c3-n3c(C(=O)c4ccc(-c5cn(CC(=O)OCC)nn5)cc4O)cc(Cl)c3Cl)c(O)c2)nn1`, the IC50 in assay [2] was greater than 100 µM. Moreover, the result in assay [4] and in assay [5] was inactive.
As to `O=C(c1ccc(C(F)(F)F)cc1O)c1[nH]c(Cl)c(Cl)c1-n1c(C(=O)c2ccc(C(F)(F)F)cc2O)cc(Cl)c1Cl`, the IC50 in assay [1] was 8.1 µM; in assay [2], 9.7 µM. The outcome in assay [4] and in assay [6] was Active.
For `O=C(c1cc(Cl)c(O)cc1O)c1[nH]c(Cl)c(Cl)c1-n1c(C(=O)c2cc(Cl)c(O)cc2O)cc(Cl)c1Cl`, the IC50 in assay [1] is 10.7 µM; in assay [2], greater than 50 µM. In addition, the result in assay [4] and in assay [5] was inactive.
Regarding `COc1ccccc1C(=O)c1c(-n2c(C(=O)c3ccccc3OC)cc(Cl)c2Cl)c(Cl)c(Cl)n1C`, the IC50 in assay [1] turned out to be 15.5 µM; in assay [2], 64.9 µM.
As for `O=C(O)Cn1cc(-c2cc(O)c(C(=O)c3[nH]c(Cl)c(Cl)c3-n3c(C(=O)c4cc(Cl)c(-c5cn(CC(=O)O)nn5)cc4O)cc(Cl)c3Cl)cc2Cl)nn1`, in assay [2], the IC50 was greater than 50 µM. For the same compound, the result in assay [4] and in assay [5] was inactive.
On to `Cn1c(Cl)c(Cl)c(-n2c(C(=O)c3ccccc3O)cc(Cl)c2Cl)c1C(=O)c1ccccc1O`, for which the IC50 in assay [1] was greater than 100 µM; in assay [2], 7.9 µM.
With `O=C(c1ccc(P(=O)(O)O)cc1O)c1[nH]c(Cl)c(Cl)c1-n1c(C(=O)c2ccc(P(=O)(O)O)cc2O)cc(Cl)c1Cl`, the result in assay [4] and in assay [5] was inactive.
For the compound `COc1ccccc1C(=O)c1[nH]c(Cl)c(Cl)c1-n1c(C(=O)c2ccc(Cl)cc2OC)cc(Cl)c1Cl`, the 50% inhibitory concentration (IC50) in assay [1] came to 8 µM; in assay [2], 9.5 µM. Moreover, the result in assay [4] and in assay [5] was inactive.
As for `O=C(c1ccc(-c2cn(C3CCCCC3)nn2)cc1O)c1[nH]c(Cl)c(Cl)c1-n1c(C(=O)c2ccc(-c3cn(C4CCCCC4)nn3)cc2O)cc(Cl)c1Cl`, the IC50 in assay [1] was determined as 1.4 µM; in assay [2], 3.8 µM. Further, the outcome in assay [4] and in assay [5] was inactive.
The compound `O=C(O)Cn1cc(-c2ccc(C(=O)c3[nH]c(Cl)c(Cl)c3-n3c(C(=O)c4ccc(-c5cn(CC(=O)O)nn5)cc4O)cc(Cl)c3Cl)c(O)c2)nn1` had an IC50 in assay [2] greater than 50 µM. In addition, the outcome in assay [4] and in assay [5] was inactive.
As to `O=C(c1ccccc1O)c1[nH]c(Cl)c(Cl)c1-n1c(C(=O)c2ccc(Cl)cc2O)cc(Cl)c1Cl`, the IC50 in assay [1] is 6.5 µM; in assay [2], 9.2 µM. The outcome in assay [4] and in assay [5] was Active.
With `O=C(c1ccccc1O)c1[nH]c(Cl)c(Cl)c1-n1c(C(=O)c2ccc(F)cc2O)cc(Cl)c1Cl`, the figures for the IC50 in assay [1] and in assay [2] were 9.6 µM and 21.3 µM, respectively. The result in assay [4] and in assay [6] was Active.
For `C=Cc1ccc(C(=O)c2[nH]c(Cl)c(Cl)c2-n2c(C(=O)c3ccc(C=C)cc3O)cc(Cl)c2Cl)c(O)c1`, the values for the IC50 in assay [1] and in assay [2] were 3.7 µM and 3.5 µM, respectively. The outcome in assay [4] and in assay [6] was Active.
`O=C(c1ccccc1O)c1[nH]c(Cl)c(Cl)c1-n1c(C(=O)c2ccccc2O)cc(Cl)c1Cl`: in assay [2], it took 16.4 µM to reach half-maximal inhibition (IC50).
Compound `O=C(O)CSc1ccc(C(=O)c2[nH]c(Cl)c(Cl)c2-n2c(C(=O)c3ccc(SCC(=O)O)cc3O)cc(Cl)c2Cl)c(O)c1` gave an IC50 in assay [2] greater than 100 µM. For the same compound, the outcome in assay [4] and in assay [5] was inactive.
On to `O=C(c1ccccc1O)c1[nH]c(Cl)c(Cl)c1-n1c(C(=O)c2cc(F)ccc2O)cc(Cl)c1Cl`, for which the IC50 in assay [1] is 8.9 µM; in assay [2] it was 13.3 µM. Besides, the outcome in assay [4] and in assay [5] was Active.
In the case of `CCc1ccc(C(=O)c2[nH]c(Cl)c(Cl)c2-n2c(C(=O)c3ccc(CC)cc3O)cc(Cl)c2Cl)c(O)c1`, the outcome in assay [4] and in assay [6] was Active.
As to `O=C(c1ccccc1O)c1[nH]c(Cl)c(Cl)c1-n1c(C(=O)c2cccc(Cl)c2O)cc(Cl)c1Cl`, the IC50 turned out to be 4.1 µM in assay [1] and 10.1 µM in assay [2].
On the same counts, the results for `CCCCCCCCn1cc(-c2ccc(C(=O)c3[nH]c(Cl)c(Cl)c3-n3c(C(=O)c4ccc(-c5cn(CCCCCCC)nn5)cc4O)cc(Cl)c3Cl)c(O)c2)nn1` are 0.6 µM and 0.5 µM.
Take `O=C(c1ccccc1O)c1[nH]c(Cl)c(Cl)c1-n1c(C(=O)c2c(O)cccc2F)cc(Cl)c1Cl`: the results for the IC50 in assay [1] and in assay [2] were 13.1 µM and 43.7 µM, respectively. Also, the result in assay [4] and in assay [5] was inactive.
